Data on two molecules can be found in ChEMBL document CHEMBL5149984, “Discovery of HN37 as a Potent and Chemically Stable Antiepileptic Drug Candidate” (J Med Chem, 2021).

Data set [1] is described as follows: Tmax in Sprague-Dawley rat at 2 mg/kg, po measured upto 24 hrs by LC-MS/MS method. As to conditions: in vivo. Type of data set: ADME, organism-based. An outline of the steps:
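Male SD rats (180–220 g) dosed orally at 2, 6 and 20 mg/kg, handled like the mice: fasting, 5% DMSO/5% Tween 80/saline vehicle, acetonitrile extraction, LC-MS/MS of plasma. In a separate set at 6 mg/kg p.o., blood and brain were sampled together.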

The target in data set [2] is CYP2B6 (Homo sapiens, UniProt P20813). As to the kind of experiment: Inhibition of human liver microsome CYP2B6 at 0.10 to 50 uM preincubated with NADPH for 0.5 hrs followed by substrate addition by LC-MS/MS method relative to control. Type of data set: ADME. Conditions: liver microsomes, dose 0.1-50 µM.
The target in data set [3] is Potassium voltage-gated channel subfamily KQT member 2 (Rattus norvegicus) (UniProt O88943). As to the kind of experiment: Agonist activity at rat KCNQ2 channel expressed in CHO cells assessed as amplitude change of outward current at 0.1 uM by patch clamp method. Type of data set: cell-based. As to conditions: filed as agonist. An outline of the steps:
(§1)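 Whole-cell patch clamp at room temperature on CHO cells (DMEM/F12, 10% FBS) transiently co-transfected with EGFP and hKCNQ1, rKCNQ2, rKCNQ3 A278T, hKCNQ4 or hKCNQ5; KCNQ2/3 at 1:1 cDNA ratio. Pipette solution 145 mM KCl, 5 mM MgATP, pH 7.3; bath 140 mM NaCl, 5 mM KCl, pH 7.4, under perfusion. V1/2 from Boltzmann fits; I/I0 is current amplitude with versus without compound; n = 4−6.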

Data set [4] concerns the target Cytochrome P450 2C9 (Homo sapiens, UniProt P11712). The data set can be described thus: Time dependent inhibition of human liver microsome CYP2C9 preincubated for 0.5 hrs in presence or absence of NADPH followed by substrate addition by LC-MS/MS method. Type of data set: ADME, microsomes. An outline of the steps: (§2)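 Human liver microsomes preincubated 0.5 h with 0.10–50 μM test compound, with or without NADPH, then CYP-specific probe substrate added and incubation continued. Metabolite measured by LC-MS/MS; % activity remaining relative to no-compound control; IC50 fitted by Probit model. For CYP3A4, midazolam 1′-hydroxylation and testosterone 6β-hydroxylation were read separately.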

The subject of data set [5] is Mus musculus. The data set can be described thus: Anticonvulsant activity in MES induced Kunming mouse model of seizure at 3 mg/kg, po after 1 hr. In kind it is functional. In outline:
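MES test in male KM mice. Compounds freshly suspended in 0.5% CMC-Na and given by gavage at 20 mL/kg; 160 V stimulus through ear clips. Protection scored as absence of hindlimb tonic extension; time course at 0.25, 0.5, 1 and 2 h, otherwise tested at 1 h. ED50 from dose−response by nonlinear regression; Fisher's exact test versus vehicle.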

Data set [6] in a line: Cmax in Sprague-Dawley rat at 6 mg/kg, po measured upto 24 hrs by LC-MS/MS method. Type of data set: ADME, organism-based. More on the design: time < 24 hrs, dose 6 mg/kg, route po. Conditions: in vivo. In outline: (§3)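 Male SD rats (180−220 g) given single oral doses of 2, 6 and 20 mg/kg; handled as in the mouse PK study (fasted 12 h before and 2 h after dosing, 5% DMSO/5% Tween 80/90% saline formulation). In a separate 6 mg/kg p.o. set, blood and brain were sampled together. Plasma and brain levels by LC−MS/MS.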

Data set [7] in a line: AUC(0 to t) in Sprague-Dawley rat brain at 6 mg/kg, po measured upto 24 hrs by LC-MS/MS method. In kind it is ADME, organism-based. More on the design: dose 6 mg/kg, time < 24 hrs, route po. An outline of the steps:
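Separate experiment in male SD rats given 6 mg/kg orally; blood and brain concentrations measured concurrently. Samples extracted with acetonitrile (brain homogenized in 10 volumes acetonitrile and sonicated) and analysed by LC−MS/MS; AUC0−t by trapezoidal method.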

Data set [8] can be described thus: Metabolic stability in rat liver microsomes assessed as intrinsic clearance. Conditions: read-out: CLH. Type of data set: ADME, Microsome.
Data set [9] has as its target T1, Potassium voltage-gated channel subfamily KQT member 1 (Homo sapiens, UniProt P51787).
T1 sequence (P51787 whole entry): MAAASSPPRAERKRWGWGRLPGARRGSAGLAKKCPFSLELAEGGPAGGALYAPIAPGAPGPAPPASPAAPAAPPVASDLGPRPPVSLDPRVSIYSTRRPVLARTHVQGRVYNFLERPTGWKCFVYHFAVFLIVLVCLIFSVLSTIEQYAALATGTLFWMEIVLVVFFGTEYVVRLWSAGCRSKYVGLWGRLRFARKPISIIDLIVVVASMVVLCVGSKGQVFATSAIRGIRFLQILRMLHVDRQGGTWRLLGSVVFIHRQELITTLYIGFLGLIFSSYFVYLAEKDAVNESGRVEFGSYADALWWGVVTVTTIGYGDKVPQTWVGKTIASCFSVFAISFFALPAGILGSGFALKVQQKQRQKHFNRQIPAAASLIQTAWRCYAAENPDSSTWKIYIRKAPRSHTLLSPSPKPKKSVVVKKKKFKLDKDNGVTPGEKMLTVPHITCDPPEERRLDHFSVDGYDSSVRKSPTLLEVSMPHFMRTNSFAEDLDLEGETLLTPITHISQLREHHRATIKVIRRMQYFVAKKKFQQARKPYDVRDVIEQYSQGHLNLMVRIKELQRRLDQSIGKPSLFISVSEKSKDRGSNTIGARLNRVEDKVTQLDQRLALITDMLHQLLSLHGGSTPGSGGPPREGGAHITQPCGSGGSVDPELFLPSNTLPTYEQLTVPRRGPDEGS
The data set can be described thus: Agonist activity at human KCNQ1 channel expressed in CHO cells assessed as amplitude change of outward current at 0.1 uM by patch clamp method. In kind it is cell-based. An outline of the steps: as §1

Data set [10] addresses T1, Potassium voltage-gated channel subfamily KQT member 1. The data set can be described thus: Agonist activity at human KCNQ1 channel expressed in CHO cells assessed as shift of half voltage of maximal activation at 0.1 uM by patch clamp method. Type of data set: cell-based. An outline of the steps: as §1
The target in data set [11] is Cytochrome P450 3A4 (Homo sapiens, UniProt P08684). The data set can be described thus: Time dependent inhibition of human liver microsome CYP3A4 preincubated for 0.5 hrs in presence or absence of NADPH followed by midazolam addition by LC-MS/MS method. Type of data set: ADME, microsomes. An outline of the steps: as §2
Data set [12] is described as follows: Metabolic stability in human liver microsomes assessed as half life. Type of data set: ADME, Microsome.
Data set [13] is described as follows: Ratio of AUC(0 to t) in Sprague-Dawley rat brain to plasma at 6 mg/kg, po measured upto 24 hrs by LC-MS/MS method. Type of data set: ADME, organism-based. Conditions: brain and plasma. In outline: as §3
In data set [14] the target is T2, Potassium voltage-gated channel subfamily KQT member 2/member 3 (Rattus norvegicus) (UniProt O88943+O88944). The data set can be described thus: Potency index, ratio of retigabine EC50 to test compound EC50 for agonist activity at rat KCNQ2/3 channel expressed in CHO cells by patch clamp method. Type of data set: cell-based.
Data set [15] is described as follows: Metabolic stability in monkey liver microsomes assessed as half life. Conditions: rhesus monkey. In kind it is ADME, Macaca mulatta, Microsome.
Data set [16] in a line: Neurotoxicity in Kunming mouse assessed as motor impairment rate at 300 mg/kg, po after 1 hr by rotarod test. In kind it is toxicity, organism-based. Conditions: in vivo. An outline of the steps: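 Male KM mice dosed intragastrically with compound freshly suspended in 0.5% CMC-Na. Rotarod performance scored 1 h after dosing as the fraction of animals showing motor impairment. Fisher's exact test versus vehicle; TD50 from nonlinear dose−response fit.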

A short description of data set [17]: Toxicity in C57BL/6 mouse assessed as sedative effect at 80 mg/kg. Type of data set: organism-based. As to conditions: in vivo.
For data set [18], the target named is T2, Potassium voltage-gated channel subfamily KQT member 2/member 3 (Rattus norvegicus). As to the kind of experiment: Agonist activity at rat KCNQ2/3 channel expressed in CHO cells assessed as amplitude change of outward current at 10 uM by patch clamp method. Type of data set: cell-based. Conditions: filed as agonist. In outline:
as §1

Sequence of CYP2B6 (P20813 whole entry): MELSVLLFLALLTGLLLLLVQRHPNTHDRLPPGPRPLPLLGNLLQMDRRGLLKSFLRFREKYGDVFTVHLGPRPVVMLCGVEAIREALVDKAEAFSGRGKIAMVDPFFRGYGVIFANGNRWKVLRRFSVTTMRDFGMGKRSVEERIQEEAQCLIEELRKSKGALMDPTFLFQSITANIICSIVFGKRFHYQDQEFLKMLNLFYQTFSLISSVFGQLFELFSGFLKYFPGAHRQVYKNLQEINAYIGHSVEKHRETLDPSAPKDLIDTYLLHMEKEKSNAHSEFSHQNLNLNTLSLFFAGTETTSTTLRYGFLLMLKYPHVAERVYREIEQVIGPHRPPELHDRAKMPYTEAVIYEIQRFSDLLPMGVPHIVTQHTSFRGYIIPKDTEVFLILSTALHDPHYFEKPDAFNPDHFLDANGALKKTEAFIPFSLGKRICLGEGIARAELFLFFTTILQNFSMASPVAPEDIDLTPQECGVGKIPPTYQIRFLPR
Sequence of Potassium voltage-gated channel subfamily KQT member 2 (Rattus norvegicus) (O88943 whole entry, the tested form may be a part): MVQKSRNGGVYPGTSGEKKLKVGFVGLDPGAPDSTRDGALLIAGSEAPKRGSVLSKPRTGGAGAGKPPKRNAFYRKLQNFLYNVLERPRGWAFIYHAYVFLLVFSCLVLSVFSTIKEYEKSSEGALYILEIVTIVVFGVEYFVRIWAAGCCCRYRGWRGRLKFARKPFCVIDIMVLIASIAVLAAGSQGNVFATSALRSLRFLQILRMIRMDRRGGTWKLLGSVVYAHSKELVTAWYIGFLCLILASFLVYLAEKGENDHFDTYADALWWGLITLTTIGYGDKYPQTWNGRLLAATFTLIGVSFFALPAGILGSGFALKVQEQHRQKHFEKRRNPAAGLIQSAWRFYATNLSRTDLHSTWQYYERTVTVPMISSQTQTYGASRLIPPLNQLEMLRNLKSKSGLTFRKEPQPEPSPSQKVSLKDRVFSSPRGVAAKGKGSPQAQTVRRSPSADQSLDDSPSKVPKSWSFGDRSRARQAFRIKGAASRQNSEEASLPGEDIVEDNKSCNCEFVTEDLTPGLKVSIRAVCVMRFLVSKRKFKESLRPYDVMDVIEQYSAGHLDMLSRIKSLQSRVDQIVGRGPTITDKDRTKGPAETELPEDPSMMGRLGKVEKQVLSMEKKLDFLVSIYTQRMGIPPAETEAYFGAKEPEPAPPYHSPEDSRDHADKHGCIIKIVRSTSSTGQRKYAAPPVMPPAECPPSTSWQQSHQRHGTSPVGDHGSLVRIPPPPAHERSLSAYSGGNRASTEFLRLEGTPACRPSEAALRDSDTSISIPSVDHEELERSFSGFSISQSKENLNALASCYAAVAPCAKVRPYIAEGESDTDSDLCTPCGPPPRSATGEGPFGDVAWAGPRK
Sequence of Cytochrome P450 2C9 (P11712 whole entry): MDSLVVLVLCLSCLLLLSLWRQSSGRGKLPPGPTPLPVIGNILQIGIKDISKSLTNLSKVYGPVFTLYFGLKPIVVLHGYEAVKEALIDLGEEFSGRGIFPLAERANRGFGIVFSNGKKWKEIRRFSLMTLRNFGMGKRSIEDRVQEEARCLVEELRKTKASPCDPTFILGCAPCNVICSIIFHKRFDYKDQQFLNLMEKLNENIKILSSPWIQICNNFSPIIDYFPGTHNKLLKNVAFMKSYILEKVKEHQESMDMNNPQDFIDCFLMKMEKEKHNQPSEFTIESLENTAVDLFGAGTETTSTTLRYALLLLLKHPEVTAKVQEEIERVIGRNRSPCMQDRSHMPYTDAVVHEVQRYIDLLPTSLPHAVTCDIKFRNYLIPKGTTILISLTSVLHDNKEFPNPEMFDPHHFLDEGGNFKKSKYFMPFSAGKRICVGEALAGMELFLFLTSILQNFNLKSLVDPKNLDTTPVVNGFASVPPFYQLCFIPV
Sequence of Cytochrome P450 3A4 (P08684 whole entry): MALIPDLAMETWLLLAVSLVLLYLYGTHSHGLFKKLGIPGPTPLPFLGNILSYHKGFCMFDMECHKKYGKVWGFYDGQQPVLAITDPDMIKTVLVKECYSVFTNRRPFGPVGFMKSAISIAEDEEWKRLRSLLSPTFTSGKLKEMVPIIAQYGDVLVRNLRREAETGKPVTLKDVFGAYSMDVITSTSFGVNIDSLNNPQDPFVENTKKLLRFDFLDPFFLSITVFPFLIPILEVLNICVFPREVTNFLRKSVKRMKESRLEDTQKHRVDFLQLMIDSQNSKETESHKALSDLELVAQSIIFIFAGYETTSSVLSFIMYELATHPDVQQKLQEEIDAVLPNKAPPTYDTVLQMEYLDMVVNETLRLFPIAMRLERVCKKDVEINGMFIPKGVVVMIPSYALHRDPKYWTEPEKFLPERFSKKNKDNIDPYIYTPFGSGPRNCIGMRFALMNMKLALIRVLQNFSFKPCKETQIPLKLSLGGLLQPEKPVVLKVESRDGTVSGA

For `C#CCN(Cc1ccc(F)cc1)c1cc(C)c(NC(=O)OC)c(C)c1`, in data set [1], the Tmax is 30 min. Further, in data set [2], the inhibition at 0.5 h, up to 50 µM is < 25%. Moreover, the Activity in data set [3] is 3.4; in [5], 62.5%; in [9] it was 0.99; in data set [10] it was -5.47 mV. The IC50 in data set [4] and in [11] was > 50 µM each time. Further, in [6], the Cmax is 264 ng/mL. The same molecule yielded an AUC(0-t) at 24 h in [7] of 1520 ng·h/mL. The CLint scaled in data set [8] was found to be 105 mL/min/kg. Also, the half-life came to 27.7 min in [12] and 18.1 min in data set [15]. Moreover, in data set [13], the partition ratio (Kp) at 24 h is 2.86. For the same molecule, the Ratio EC50 in data set [14] was determined as 125.

As to `CCOC(=O)Nc1ccc(NCc2ccc(F)cc2)cc1N` [EZOGABINE], the Activity in data set [16] was 100%; in data set [17], “Toxic”; in [18], 1.97.
